Screening data as filed in PubChem.
Sampled rows, rich in hits. Any-hit rate of the full collection: about 4.7%.
FXN GAA850 act: FXN promoter activators, primary screen, cell-based, luciferase luminescence, HEK293 lucGAA850 | AID 540364, 2011 | HEK293 lucGAA850 FXN promoter luciferase reporter, 24 h; percent of 10 µM SAHA response | activation, % at 6 µM | actives 0.56% (n = 360,000);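 active means activation above the average of all compounds screened plus 3 SD, cutoff fixed separately per campaign, cut at about 7.5% in these data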
MC4R antagonist: MC4R antagonists of cAMP signaling, primary screen, cell-based, TR-FRET, antagonist arm of biased-ligand search. Melanocortin receptor 4 (Homo sapiens), P32245. MC4R-expressing cells, MTII-stimulated cAMP, LANCE TR-FRET. inhibition, % at 6.5 µM. actives 0.48% (n = 360,000). AID 540295, 2011;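 active means inhibition above its plate's cutoff, the mean of tested wells on that plate plus 3 SD, cut at about 29% in these data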
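Material: U2OS-MC4R stable cell line | Reagent: Melanotan II challenge after compound preincubation | Doses: One concentration, 6.5 µM nominal | Incubation: 30-min compound preincubation, 1-h Melanotan II challenge, 1-h detection, room temperature | Signal: TR-FRET cAMP assay | Replicates: One well per compound, no replicates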
MC4R ag barr: MC4R agonists recruiting beta-arrestin, primary screen, cell-based, luminescence, agonist arm of biased-ligand search; Melanocortin receptor 4 (Homo sapiens), P32245; U2OS MC4R beta-arrestin complementation; percent of melanotan II response, DMSO zero; activation, % at 8.9 µM; actives 0.98% (n = 360,000); AID 540308, 2011;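 active means activation above a per-plate cutoff, the mean activation of sample wells on that plate plus 3 SD, cut at about 8% in these data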
m5-HT2A agonist: mouse Htr2a agonists via beta-arrestin recruitment, primary screen, cell-based, luminescence. 5-hydroxytryptamine receptor 2A (Mus musculus), P35363. CHO-K1 mHTR2A beta-arrestin complementation; percent of 30 µM serotonin response. activation, % at 7.6 µM. actives 0.66% (n = 360,000). AID 624169, 2012;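 active means activation above a run cutoff, the mean activation of all tested compounds plus 3 SD, cut at about 14% in these data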
Target sequence (P35363 whole entry, looked up): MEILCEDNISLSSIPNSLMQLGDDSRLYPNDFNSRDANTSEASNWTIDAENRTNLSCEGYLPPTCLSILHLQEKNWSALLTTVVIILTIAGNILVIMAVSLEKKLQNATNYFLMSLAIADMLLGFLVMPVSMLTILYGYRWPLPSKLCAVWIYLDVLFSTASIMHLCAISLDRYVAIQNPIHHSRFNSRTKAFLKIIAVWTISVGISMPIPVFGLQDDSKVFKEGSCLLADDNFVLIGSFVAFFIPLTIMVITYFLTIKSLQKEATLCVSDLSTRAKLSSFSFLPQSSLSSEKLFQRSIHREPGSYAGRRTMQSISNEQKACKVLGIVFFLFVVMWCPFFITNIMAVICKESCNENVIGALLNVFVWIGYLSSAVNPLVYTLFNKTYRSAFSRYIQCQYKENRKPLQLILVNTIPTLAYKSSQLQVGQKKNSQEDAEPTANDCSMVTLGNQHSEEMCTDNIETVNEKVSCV
AHR activator: AHR activators, primary screen, cell-based, luminescence, luciferase reporter, human | Aryl hydrocarbon receptor (Homo sapiens), P35869 | AHR-responsive luciferase reporter cells | activation, % at 5 µM | actives 2.5% (n = 320,000); in the data active means activation above about 47%
Numbers stand for hits; – = inactive; · = no result shown.

SMILES | FXN GAA850 act | MC4R antagonist | MC4R ag barr | m5-HT2A agonist | AHR activator
CCOC(=O)C1=C(C)NC(C)=C(C(=O)OCC)C1C(=O)OCC(=O)N1CCOCC1 | – | – | – | – | –
O=C1Nc2ccccc2S/C1=C\C(=O)N1CCCC1 | · | · | · | · | 63.5
CCc1ccc(NC(=O)c2cc(S(=O)(=O)N3CCCC3)c[nH]2)cc1 | – | – | – | – | –
O=c1oc2ccccc2cc1-c1cn2cccnc2n1 | – | – | – | – | –
Cc1nc(N)sc1N=Nc1ccc(F)cc1 | 9.7 | – | – | – | –
CCc1ccc2[nH]c3nc(C)cc(C)c3c(=O)c2c1 | – | – | – | – | 48
C#CCn1c(O)c(N=NC(=O)C(O)c2ccccc2)c2ccccc21 (centres undefined) | – | – | – | – | 67
O=[N+]([O-])c1ccc(COc2ccc(-c3[nH]ncc3-c3ccccc3)c(O)c2)cc1 | – | – | – | – | 57
S=C(Nc1ccc(N2CCOCC2)cc1)Nc1ccc2nc(-c3ccco3)c(-c3ccco3)nc2c1 | – | – | – | – | –
CCOC(=O)c1c(NC(=O)C(C)NCc2ccco2)sc2c1CCC(C)C2 (centres undefined) | – | – | – | – | 50.6
COc1ccccc1NC(=O)Nc1nnc(C(C)C)s1 | – | – | – | – | 60
CC1ON=C(c2ccccn2)N(Cc2ccc3c(c2)OCO3)C1=O (centres undefined) | – | – | – | – | ·
Cc1ccc(NC(=O)CN(C)C(=O)COC(=O)c2ccc(Cl)cc2O)cc1 | – | – | – | – | –
COc1ccc(C(=O)C[C@@H]2OC[C@H](C(C)C)N2S(=O)(=O)c2ccc(C)cc2)cc1OC | · | · | · | – | ·
Cc1cccc(Nc2nc(-c3ccccc3)c(C(=O)Nc3cccnc3)s2)c1 | – | – | – | – | 51
CC[C@@H](C(=O)[C@@H](C)[C@@H](O)[C@H](C)[C@@H]1O[C@@H]([C@@H](CC)C(=O)O)CC[C@@H]1C)[C@H]1O[C@]2(C=C[C@@H](O)[C@]3(CC[C@@](C)([C@H]4CC[C@](O)(CC)[C@H](C)O4)O3)O2)[C@H](C)C[C@@H]1C | – | – | 36 | 23 | ·
O=CC(=Cc1ccccc1)c1ccccc1 | – | – | – | – | ·
COc1ccc(C(OCC(O)CNCCc2ccc(S(N)(=O)=O)cc2)c2ccc(OC)cc2)cc1 (centres undefined) | – | – | – | – | –
O=C(C1=NN(c2ccccc2)C2C(=O)N(c3ccccc3Cl)C(=O)C12)c1ccccc1 (centres undefined) | – | – | 9.1 | – | –
COc1cc2cc(-c3ccc(O)cc3O)nc(C)c2cc1OC | – | – | – | – | 48.1
Cc1ccc(C2(CCNC(C)c3cccs3)CCOC(C(C)C)C2)cc1 (centres undefined) | – | – | – | – | ·
C/C(=N\Nc1nc(-c2ccccc2O)nc2ccccc12)c1ccccc1 | – | – | – | – | 53
COc1cc2cc(C(=O)N(C)Cc3ccccc3)[nH]c2cc1OC | – | – | – | – | ·
COc1ccc(-c2nc3ccc(Br)cn3c2CC(C)(C)C)cc1OC | · | · | · | – | ·
CCN(CC)CCCn1c2c(c(SCC(=O)Nc3nc4ccccc4s3)nc1=O)CCC2 | – | – | – | – | –
SMILES | FXN GAA850 act | MC4R antagonist | MC4R ag barr | m5-HT2A agonist | AHR activator
Cc1cc(=O)oc2c1c(C)nn2-c1cccc(Cl)c1 | – | – | – | – | 71
C/C(=N\Nc1nc(Cl)c(Cl)cc1Cl)c1ccc(S(=O)(=O)NCc2ccco2)cc1 | – | – | – | – | 49
O=C(Cc1c[nH]c2ccccc12)Nc1nc2ccccc2[nH]1 | – | – | – | – | 91.3
N#Cc1c(NC(=O)c2cnccn2)sc2c1CCCC2 | – | – | – | – | 69
CNC(=S)NN=C(C)CCCC(C)=NNC(=S)NC | – | – | – | – | ·
O=C(Nc1ccccc1)Nc1cccc2cccnc12 | – | – | – | – | 71
C#CCOCCOCCOCCNc1nc(N2CCN(C(=O)CCCCCCCCCCNC(=O)Cn3cc(C[C@@H](C)O)nn3)CC2)nc(N2CCN(C(=O)CCCCCCCCCCNC(=O)[C@H](CCCCN)n3cc(C[C@@H](C)CC)nn3)CC2)n1 | – | 31.8 | – | – | –
O=C(Nc1ccccc1Oc1ccccc1)c1cccc([N+](=O)[O-])c1 | – | – | – | – | 77
CCN1C(=O)[C@H]2[C@@H](c3ccc(OC)cc3)N[C@]3(CCCN(Cc4ccc(C)cc4)C3=O)[C@H]2C1=O | – | – | – | – | ·
C[C@H]1C[C@@H]2[C@H]([C@@H](O)C[C@@]3(C)[C@H]2CC[C@]3(O)C(=O)CO)[C@@]2(C)C=CC(=O)C=C12 | – | – | – | 18 | –
CC(C)C[C@@H](CN1CCC[C@@H]1CN1C(=S)NC[C@@H]1Cc1ccc(O)cc1)N1C[C@H](Cc2ccc(O)cc2)N(CC2CCCCCC2)C1=S | · | · | · | – | ·
